The list is not random: actives were taken first. Their share in the collection is about 2.2%.
RanGTP-Imp inh: disruptors of Ran-importin-beta complex formation – biochemical, FRET, CFP-Ran, YFP-importin-beta, homogeneous, primary screen; cell-free CFP-Ran/YFP-importin-beta FRET ratio; inhibition, % (concentration not given with the values); 1.1% of 300,000 active;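 active = more than half of the replicate wells show a fall in the fluorescence ratio signal beyond about 16%, limit read from the data, passing the limit was not always enough; inconclusive = exactly half of the replicate wells pass the set limit; inactive = fewer than half of replicates pass the limit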
Runt-CBFb FRET: Runt domain-CBFb interaction inhibition | Q01196+Q13951 | Cerulean-Runt/Venus-CBFb FRET ratio 530/480, 1 h | inhibition, % at 20 µM | 0.46% of 220,000 active;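 active = inhibition over about 50% at 20 µM in the single-dose screen, limit read from the data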
Target sequence (Q01196 whole entry, looked up, the tested form may be a part): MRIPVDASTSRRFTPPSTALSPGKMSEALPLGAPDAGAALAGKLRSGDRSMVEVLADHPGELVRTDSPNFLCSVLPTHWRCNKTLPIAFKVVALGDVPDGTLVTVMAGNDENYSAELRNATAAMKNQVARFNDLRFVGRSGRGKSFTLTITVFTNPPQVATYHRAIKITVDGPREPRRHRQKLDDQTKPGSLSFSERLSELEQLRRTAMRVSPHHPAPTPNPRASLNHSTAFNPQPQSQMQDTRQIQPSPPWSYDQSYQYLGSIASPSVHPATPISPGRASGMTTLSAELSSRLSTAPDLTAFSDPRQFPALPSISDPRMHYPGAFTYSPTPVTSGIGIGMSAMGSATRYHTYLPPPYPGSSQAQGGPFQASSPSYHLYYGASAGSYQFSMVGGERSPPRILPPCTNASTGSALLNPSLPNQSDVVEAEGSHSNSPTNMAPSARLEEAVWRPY
Target sequence (Q13951 whole entry, looked up, the tested form may be a part): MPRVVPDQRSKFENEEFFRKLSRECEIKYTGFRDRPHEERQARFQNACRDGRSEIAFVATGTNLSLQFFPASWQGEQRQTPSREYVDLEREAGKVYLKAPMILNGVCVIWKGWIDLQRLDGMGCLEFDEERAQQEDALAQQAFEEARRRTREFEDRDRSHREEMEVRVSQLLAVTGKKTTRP
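Measured by: fluorescence energy transfer, 422 nm excitation, 530/480 nm emission; test system: Cerulean-tagged RUNX1 Runt domain (FRET donor) fusion protein; buffer or medium: Tris pH 7.5 buffer with BSA; compound: one dose, 20 µM compound, 1% DMSO; times: two 1 h room-temperature incubations shielded from light; benchmarks: unlabeled CBFb 5 µM, positive control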
Hck Nef HTS: inhibitors of human Hck kinase activated by Nef. inhibition, % at 20 µM. 0.68% of 220,000 active. AID 463187. Recombinant Hck-YEEI plus Nef, Z-Lyte FRET kinase assay;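 active = Hck-Nef kinase inhibition above about 50%, limit read from the data; inactive = inhibition below that limit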
14-3-3 Bad PPI: disrupts binding of bovine 14-3-3 zeta to phospho-Bad peptide; TR-FRET 14-3-3zeta/Dy647-pBad peptide displacement, 1 h; 0.71% of 220,000 active; inhibition, % at 21.7 µM;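 active = inhibition above about 70%, limit read from the data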
TbHK1 inh: T. brucei hexokinase 1 inhibition | recombinant TbHK1, G6PDH-coupled NADH A340 | inhibition, % at 10 µM | 0.11% of 220,000 active | AID 1430;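 active = inhibition of 50% or more in the single-dose primary screen; inactive = inhibition below 50%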
Runt-SMMHC FRET: inhibitors of human RUNX1 Runt domain binding to CBFb-SMMHC; Q01196+Q13951; Cerulean-Runt/Venus-CBFb-SMMHC FRET ratio 530/480, 1 h; inhibition, % at 20 µM; 0.74% of 220,000 active;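 active = mean inhibition across duplicate retests at 20 µM reaching about 50%, limit read from the data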;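 also: inhibitors lower the FRET ratio by blocking Runt binding to CBFb-SMMHC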
Each line names hits and unclear results; the compound was inactive in the other large screens; [ ] = dose if it differs, or a comment.

CCc1cc(=O)oc2c(C)c(O)c(CN(C)C)cc12	RanGTP-Imp inh 37.9, Runt-SMMHC FRET 62.5
CCCCCNc1nc2sc3c(c2c(=O)n1-c1cccc(Cl)c1)CCN(C)C3	RanGTP-Imp inh 44, Runt-SMMHC FRET 103
CCOC(=O)[C@@H]1[C@H]2COc3ccc(Br)cc3[C@@H]2N2C(=O)N(c3ccc(C(F)(F)F)cc3)C(=O)[C@@]12C	none (no result: Runt-CBFb FRET, Hck Nef HTS, 14-3-3 Bad PPI, TbHK1 inh, Runt-SMMHC FRET)
Cc1cc(NC(=O)c2ccc(Cn3nc(C)c(Br)c3C)o2)no1	none
CC(C)C(=O)NNC(=O)c1csc(-c2cccs2)n1	none
Cc1ccc(CNC(=O)CCS(=O)(=O)c2ccc(Cl)cc2)cc1	none
Cc1cc(C)c2c(N)c(C(=O)c3ccc(Cl)cc3Cl)sc2n1	none
Cc1cc([N+](=O)[O-])c(C)cc1-c1ccc(/C=N/NC(=O)Cn2nnnc2N)o1	Hck Nef HTS 53.2, 14-3-3 Bad PPI 87.8
Cc1ccccc1NC(=O)Cc1nc(COC(=O)c2ccc(Cl)nc2)cs1	none (no result: Runt-CBFb FRET, Hck Nef HTS, 14-3-3 Bad PPI, TbHK1 inh, Runt-SMMHC FRET)
COc1ccc(-c2nnn(CC#N)n2)cc1OC	none
CC(C)C(=O)Nc1ccc(NC(=S)NC(=O)c2ccc([N+](=O)[O-])cc2)cc1	none
COc1cc(/C=C/C(=O)OCC(=O)NCC2CCCO2)ccc1OCC#N (stereo not given)	none
O=C(COc1ccccc1)N=C1SC2CS(=O)(=O)CC2N1CCc1ccccc1 (stereo not given)	none (no result: Runt-CBFb FRET, Hck Nef HTS, 14-3-3 Bad PPI, TbHK1 inh, Runt-SMMHC FRET)
O=C1C2C(C(=O)N1/N=C/c1cccc([N+](=O)[O-])c1)C1C=CC2C12CC2 (stereo not given)	none
O=C(c1ccco1)N1CCN(Cc2cccc(F)c2)CC1	14-3-3 Bad PPI 73.5
CCOc1ccc(CN2CCN(C(=O)c3cccc(F)c3)CC2)cc1	14-3-3 Bad PPI 72.1
NS(=O)(=O)c1ccc(N=Nc2ccc(O)c3ncccc23)cc1	none (no result: Runt-CBFb FRET, Hck Nef HTS, 14-3-3 Bad PPI, TbHK1 inh, Runt-SMMHC FRET)
COc1ccc(Oc2nnc(-c3ccc(C)cc3)c3ccccc23)cc1	14-3-3 Bad PPI 89
Cc1nn(CCC(=O)NNC(=S)NCC(C)C)c(C)c1Br	none (no result: RanGTP-Imp inh)
Cc1cc(C)c2c(N)c(C(=O)c3cccc(Cl)c3)sc2n1	Runt-CBFb FRET 86.7, Runt-SMMHC FRET 59.6
O=C(NCc1ccco1)/C(=C/c1cccnc1)NC(=O)c1ccco1	none
CC(=O)N1CCN(c2nc3cc4c(cc3nc2NS(=O)(=O)c2ccccc2)OCCO4)CC1	RanGTP-Imp inh 43.5, Runt-CBFb FRET 92.5
COC(=O)C1CCN(c2cc(=O)n(Cc3ccc(F)cc3)c(=O)[nH]2)CC1	RanGTP-Imp inh 59
CC(=O)c1sc(Nc2nc3ccc(F)cc3s2)nc1C	RanGTP-Imp inh 47.3, Runt-CBFb FRET 58.9, Runt-SMMHC FRET 79.3 (no result: 14-3-3 Bad PPI)
COc1cc(/C=C/C(=O)OCC(=O)Nc2cc(C)c(C)cc2[N+](=O)[O-])ccc1O	none
O=C(Cc1c(O)c2ccccc2[nH]c1=O)NCc1ccccc1F	TbHK1 inh 54
CCCCNC(=O)C1(NC(=O)Nc2ccc(C)cc2)CCCCC1	none
CCOc1ccc(NC(=O)CN2C(=O)S/C(=C/c3cccn3C)C2=O)cc1	RanGTP-Imp inh 16
C=CCc1ccccc1OCC(O)CN1CCN(C(=O)OCC)CC1 (stereo not given)	none
CC(C)Cn1c(SCc2nc3ccccc3c(=O)[nH]2)nc2ccccc2c1=O	none
C=CCc1ccccc1OCC(O)CN1CCN(c2ccc(C)cc2)CC1 (stereo not given)	14-3-3 Bad PPI 72
O=C(Nc1ccc(Cl)cn1)c1cc2c(s1)-c1ccccc1OC2	RanGTP-Imp inh 58.0
Cc1cc(C)c2c(N)c(C(=O)Nc3ncc(C)s3)sc2n1	Runt-CBFb FRET 65.1, Runt-SMMHC FRET 95.4 (no result: RanGTP-Imp inh)
O=C(N/N=C/c1cccc([N+](=O)[O-])c1)c1cc2c(ccc3ccccc32)o1	none (no result: Runt-CBFb FRET)
CCOC(=O)N1CCC(NC(=O)CS(=O)Cc2nc(-c3ccccc3C)oc2C)CC1 (stereo not given)	RanGTP-Imp inh 164.0 (no result: Runt-CBFb FRET, Hck Nef HTS, 14-3-3 Bad PPI, TbHK1 inh, Runt-SMMHC FRET)
CCC(C)NC(=O)NC1C(NC(=O)NC(C)CC)N(C)C(=O)N1C (stereo not given)	none
CCCCNC(=S)N1CCN(C)CC1	none
CN1CCCc2cc3c(C(F)(F)F)cc(=O)oc3nc21	RanGTP-Imp inh 132.3
NS(=O)(=O)c1ccc(N2N=C(c3ccccc3)CC2c2ccc(F)cc2)cc1 (stereo not given)	Hck Nef HTS 60
Cc1cccc(NC(=S)Nc2ccc(N3CCOCC3)cc2)c1C	none
COc1c2ccoc2c(OC[C@@H](O)C(C)(C)OC)c2oc(=O)ccc12	Runt-SMMHC FRET 84
CN(C)S(=O)(=O)c1ccc2[nH]cc(/C=C/c3nc4ccccc4c(=O)n3-c3ccccc3)c2c1	RanGTP-Imp inh 28.9
CCCS(=O)(=O)N1CCN(CC2CC=CCC2)CC1 (stereo not given)	14-3-3 Bad PPI 73
Cc1ccc(CONC(=O)/N=C/N(C)C)cc1	none
CCc1noc(C)c1C(=O)Nc1ccc(F)c(F)c1	none (no result: Runt-CBFb FRET, Hck Nef HTS, 14-3-3 Bad PPI, TbHK1 inh, Runt-SMMHC FRET)
COc1ccccc1NC(=O)Nc1nc(C(C)(C)C)cs1	none
Cc1cc(/C=N/NC(=O)Cn2c3ccccc3c(=O)c3ccccc32)c(C)n1-c1ccccc1	RanGTP-Imp inh 93.9 (no result: Runt-CBFb FRET)
CCc1c(C)c(C#N)c2nc3ccccc3n2c1N(C)C	none (no result: RanGTP-Imp inh)
Cc1cc(NCCCCO)n2c(nc3ccccc32)c1C#N	RanGTP-Imp inh 38, Hck Nef HTS 59
Cc1ccc(C(=O)NNc2cc(=O)n(C)c(=O)n2C)cc1C	RanGTP-Imp inh 28
CC(=O)c1sc2nc(C)cc(C)c2c1N	Runt-SMMHC FRET 77.9
C=C(C)CSc1cc(C)c(C#N)c2nc3ccccc3n12	RanGTP-Imp inh 56
CCOC(=O)C1CCCN(c2nc3ccccc3nc2C(C#N)C(=O)NCc2ccccc2)C1 (stereo not given)	none
CCOC(=O)C(C)NC(=O)c1cn(-c2ccc(OC)cc2)c(=O)c2ccccc12 (stereo not given)	none (no result: Runt-CBFb FRET, Hck Nef HTS, 14-3-3 Bad PPI, TbHK1 inh, Runt-SMMHC FRET)
O=C(NC1CCCCC1)c1c2c(nc3ccccc13)CCC2	none
N=c1c(C(=O)NCC2CCCO2)cc2c(=O)n3ccccc3nc2n1Cc1ccco1 (stereo not given)	RanGTP-Imp inh 73 (no result: Runt-CBFb FRET, Hck Nef HTS, 14-3-3 Bad PPI, TbHK1 inh, Runt-SMMHC FRET)
Cc1ccc(C)c(S(=O)(=O)Nc2ccccc2C(=O)Nc2ccccc2N2CCOCC2)c1	none
N#C/C(=C\c1ccc(-c2ccc(S(=O)(=O)N3CCOCC3)cc2)o1)C(=O)NC1CC1	none (no result: RanGTP-Imp inh)
COc1ccc(-n2c(=S)[nH]c3cc(C(=O)Nc4ccc(OC)c(OC)c4)ccc3c2=O)cc1	14-3-3 Bad PPI 90
CCCOc1ccc2c(CC)cc(=O)oc2c1C	none
COc1ccc2nc(N3CCC(C)CC3)c(C#N)cc2c1	RanGTP-Imp inh 45.3, Runt-CBFb FRET 70.7, Runt-SMMHC FRET 70.2
CCNC(=O)c1c(O)c2ccccc2[nH]c1=O	RanGTP-Imp inh 96
CC1CN(C(=O)CSc2nnc(CNC(=O)c3ccc(S(=O)(=O)N(C)C)cc3)o2)CC(C)O1 (stereo not given)	none (no result: Runt-CBFb FRET, Hck Nef HTS, 14-3-3 Bad PPI, TbHK1 inh, Runt-SMMHC FRET)
Cc1c(Cc2ccccc2)sc(/N=C/c2ccc3ccccc3c2)c1C(N)=O	none (no result: RanGTP-Imp inh)
Cc1ccccc1-n1c(=O)cc(N2CCc3ccccc3C2)[nH]c1=O	RanGTP-Imp inh 52.9, Runt-SMMHC FRET 75.6
S=c1[nH]nc(-c2ccc3ccccc3n2)o1	14-3-3 Bad PPI 82[fluorescence artefact?]
C=CCN1C(=O)C(CC(=O)Nc2ccccc2)N(Cc2ccccn2)C1=S (stereo not given)	none
N#CC(C(=O)NCCc1ccccc1)c1nc2ccccc2nc1N1CCCCC1 (stereo not given)	RanGTP-Imp inh 37

Assay outcomes: PubChem BioAssay, several laboratories
